Screens (PubChem BioAssay)
ABHD5-PLIN5 inh: ABHD5-PLIN5 protein interaction inhibition | Q00G26+Q8WTS1 | Split G. princeps luciferase complementation, luminescence, 4 h | inhibition, % at 4 µM | 360,000 tested, 0.78% active;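 active = inhibition above the mean inhibition across every tested compound plus 3 SD, cut at about 22% in these data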;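 note: 0% = DMSO only wells and the 100% control is not disclosed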
MC4R antagonist: blocks human MC4R cAMP signaling; 360,000 tested, 0.48% active; inhibition, % at 6.5 µM; P32245; MC4R-expressing cells, MTII-stimulated cAMP, LANCE TR-FRET;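 active = inhibition above its plate's cutoff, the mean of tested wells on that plate plus 3 SD, cut at about 29% in these data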;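 note: 0% = Melanotan II alone and 100% = Melanotan II plus saturating MCL0020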
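Assay system: U2OS-MC4R stable cell line; Also added: Melanotan II; Technique: Eu-cAMP/anti-cAMP TR-FRET, emission 671 nm; Times: 30-min compound, 1-h challenge, 1-h detection, room temperature.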
MC4R barr agon: activates human MC4R beta-arrestin recruitment; P32245; activation, % at 8.9 µM; U2OS MC4R beta-arrestin complementation, luminescence; percent of melanotan II response, DMSO zero; 360,000 tested, 0.98% active;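 active = activation above a per-plate cutoff, the mean activation of sample wells on that plate plus 3 SD, cut at about 8% in these data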
PfG6PD inh: PfG6PD (Plasmodium falciparum) enzyme inhibition; PfGluPho enzyme, NADPH resazurin-diaphorase fluorescence; inhibition, % at 20 µM; 350,000 tested, 0.78% active; AID 504690;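 active = inhibition reaching at least a set limit at 20 µM in the primary screen, cut at about 59% in these data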;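 note: 0% = DMSO wells with substrate and 100% = DMSO wells lacking glucose-6-phosphate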
Beta2AR agonist: human beta-2 adrenergic receptor agonism by FAP; P07550; Am2.2-beta2AR cells, FAP receptor internalization, flow cytometry; response, % (test concentration not listed); 340,000 tested, 0.43% active; AID 504454;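 active = response above a set limit, near 3 SD of response in nonfluorescent compounds, cut at about 42% in these data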
U2OS cAMP counter: counter-screen for MC4R antagonists: nonselective cAMP signaling inhibitors; AID 602193; 1,600 tested, 26% active; parental U2OS, forskolin cAMP, LANCE TR-FRET; inhibition, % at 6.5 µM; shares compounds with MC4R antagonist;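 active = mean inhibition over triplicates above the low-control well mean plus 3 SD, set per campaign, cut at about 13% in these data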;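 note: signal is single emission at 671 nm which falls as cellular cAMP rises; 0% = forskolin-stimulated wells and 100% = buffer without forskolin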
MC4R antag conf: human MC4R cAMP antagonism confirmation. inhibition, % at 6.5 µM. shares compounds with MC4R antagonist. 1,600 tested, 27% active. MC4R-expressing cells, MTII-stimulated cAMP, TR-FRET; in the data active = inhibition above about 29%;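 note: 0% = agonist stimulated wells alone and 100% = agonist stimulated wells plus saturating reference antagonist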
MC4R barr conf: human MC4R beta-arrestin agonism confirmation | shares compounds with MC4R barr agon | U2OS MC4R beta-arrestin recruitment, luminescence; scaled DMSO 0%, Melanotan II 100% | activation, % at 8.9 µM | 2,400 tested, 31% active;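 active = mean activation across replicates above the hit cutoff set in the earlier primary screen, cut at about 8% in these data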
MOR DOR agonist: OPRM1-OPRD1 heterodimer agonism counter-screen; activation, % at 9.2 µM; shares compounds with MC4R barr agon; 2,400 tested, 5.8% active; U2OS PathHunter beta-arrestin, beta-gal luminescence; percent of deltorphin B response, DMSO zero;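 active = mean activation across replicates exceeds the hit threshold derived in the earlier primary screen, cut at about 18% in these data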;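 note: 100% = deltorphin B at 0.9 µM final and 0% = DMSO alone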
ABHD5 PLIN5 conf: ABHD5-PLIN5 interaction inhibition, confirmed; shares compounds with ABHD5-PLIN5 inh; biochemical ABHD5-PLIN5 interaction, luminescence; inhibition, % at 4 µM; 2,200 tested, 67% active; in the data active = inhibition above about 23%;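 note: 0% = DMSO vehicle wells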
HNF4 split-luc: HNF4 split-luciferase signal hit, counter-screen. shares compounds with ABHD5-PLIN5 inh. HNF4 dimerization, luminescence, biochemical. inhibition, % at 4 µM. 2,200 tested, 77% active. AID 651674;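 active = mean inhibition across replicate wells exceeding the computed hit threshold, cut at about 13% in these data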;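 note: light from luciferase halves that rejoin when HNF4 fusion proteins dimerize; 0% = DMSO only wells and the 100% control is not given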
Target sequence (P41235 whole entry, looked up, the tested form may be a part): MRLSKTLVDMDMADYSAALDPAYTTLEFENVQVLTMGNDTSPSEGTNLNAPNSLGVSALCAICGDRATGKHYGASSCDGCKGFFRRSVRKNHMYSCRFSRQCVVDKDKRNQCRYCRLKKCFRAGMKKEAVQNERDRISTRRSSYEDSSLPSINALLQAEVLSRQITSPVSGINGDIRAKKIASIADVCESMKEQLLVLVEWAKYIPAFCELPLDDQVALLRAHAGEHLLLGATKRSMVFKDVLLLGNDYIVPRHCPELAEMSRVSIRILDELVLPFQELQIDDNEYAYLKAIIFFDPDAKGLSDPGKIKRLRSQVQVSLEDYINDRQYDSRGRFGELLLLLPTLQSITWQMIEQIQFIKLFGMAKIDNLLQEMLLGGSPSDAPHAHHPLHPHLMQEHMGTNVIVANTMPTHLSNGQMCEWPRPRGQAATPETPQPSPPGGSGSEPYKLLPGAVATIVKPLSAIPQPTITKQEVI
Starred values were filed as active, the others as inactive; . = no result given. An excerpt weighted towards active compounds, which were near 3% of everything screened.

SMILES | ABHD5-PLIN5 inh | MC4R antagonist | MC4R barr agon | PfG6PD inh | Beta2AR agonist | others
O=C1NC(=O)N(c2cccc(Br)c2)C(=O)/C1=C/c1ccsc1 | 19 | 1 | -2 | 36 | 4
O=C1NC(=O)N(c2ccccc2F)C(=O)/C1=C/c1cn(CC(=O)N2CCOCC2)c2ccccc12 | . | . | . | 24 | .
COC(=O)C1=C(c2ccc(OC)c(OC)c2)C[C@@H]2CC[C@H]1N2C(=O)NCCOc1ccc(OC)cc1 | 14 | 16 | 1 | -10 | -2
c1ccc(-c2cc(-c3ccccc3)[n+](-c3ccccc3)c(-c3ccccc3)c2)cc1 | 10 | 6 | 3 | -23 | 29
O=C1c2ccccc2-c2cc3ccccc3cc21 | 1 | 5 | 3 | 36 | 0
CC1SC2(CN3CCC2CC3)NC1=O (stereo not given) | 2 | 1 | -2 | -11 | 9
CC12CCC3C(CC=C4CC(O)CCC43C)C1C/C(=C\c1cccc(F)c1)C2=O (stereo not given) | 1 | 5 | 14* | 12 | 19 | MC4R barr conf=7;MOR DOR agonist=6
O=C1NC(=O)C(=Cc2ccc(SC3CCCCC3)o2)C(=O)N1 | 17 | 38* | 0 | 42 | 7 | U2OS cAMP counter=11;MC4R antag conf=26
O=C1CN=C(c2ccc(Cl)cc2)c2oc3ccccc3c2N1 | 3 | -7 | 11* | -11 | -16 | MC4R barr conf=2;MOR DOR agonist=9
C=CCn1cc(C=C2C(=O)N(C)C(=O)N(C)C2=O)c2ccccc21 | 23* | 2 | -2 | 8 | 1 | ABHD5 PLIN5 conf=7;HNF4 split-luc=5
O=c1cccc2n1C[C@@H]1C[C@@H]2CN(CC(O)c2ccc([N+](=O)[O-])cc2)C1 (stereo not given in full) | 8 | -3 | -1 | -4 | 2
CCCCN1C(=O)/C(=C/C=C/c2ccco2)C(=O)NC1=S | -5 | -1 | 1 | -5 | 0
C=C1C(=O)O[C@@H]2C[C@@H](C)[C@H]3C=CC(=O)[C@]3(O)C[C@@H]12 | 33* | 1 | -1 | 31 | 10 | ABHD5 PLIN5 conf=47*;HNF4 split-luc=24*
C=CCn1c(O)c(C(CC)=Nc2cccc(C(=O)O)c2)c(=O)[nH]c1=O | 6 | 31* | 2 | -11 | -1 | U2OS cAMP counter=1;MC4R antag conf=6
CCC(C)C1NC(=O)C2CCCN2C(=O)C(CC(C)C)OC(=O)CCNC(=O)C(C)N(C)C(=O)C(C(C)C)N(C)C1=O (stereo not given) | -5 | 5 | -2 | 2 | 1
C[C@@H](N)Cc1cnc[nH]1 | -1 | 15 | -1 | 6 | 3
O=C(NCCCn1ccnc1)C(Cl)(Cl)Cl | 4 | 4 | -2 | 0 | -4
O=[N+]([O-])c1oc2ccc3ccccc3c2c1CCO | -3 | -4 | -1 | 25 | -6
Cc1cc2oc(=O)cc(-c3cc4ccccc4o3)c2cc1OC(=O)N(C)C | -2 | -7 | 17* | 3 | 6 | MC4R barr conf=0;MOR DOR agonist=3
O=C(c1cc(S(=O)(=O)N2CCC3(CC2)OCCO3)ccc1F)N1CCC2(CC1)OCCO2 | -2 | -10 | 0 | 13 | 0
CN1C(=O)C(c2ccccc2)C(=O)N(C)C1=O | 0 | 30* | 2 | 7 | -9 | U2OS cAMP counter=-1;MC4R antag conf=12
C=CCOC(=O)COc1cc(C)cc2oc(=O)c3c(c12)CCC3 | -5 | 3 | 11* | -13 | 0 | MC4R barr conf=9.0*;MOR DOR agonist=5
COc1ccc(CCNC2CCCCC2)cc1 | 7 | 6 | -4 | -6 | -7
CN1CCc2cc3c(cc2C1)OCO3 | -2 | 4 | -2 | -4 | 2
Cc1ccc(N2C(=O)NC(=O)/C(=C/c3ccoc3)C2=O)cc1 | 6 | 33* | -2 | 22 | 4 | U2OS cAMP counter=3;MC4R antag conf=-2
SMILES | ABHD5-PLIN5 inh | MC4R antagonist | MC4R barr agon | PfG6PD inh | Beta2AR agonist | others
CCC(=O)c1ccc(OCC(=O)N2CCN(CC(=O)Nc3ccccc3C(F)(F)F)CC2)cc1 | 1 | 3 | -2 | -1 | -15
CN1C2CCC1CC(OC(=O)c1ccc(Cl)cc1)C2 (stereo not given) | 0 | -6 | -1 | -8 | -1
COC(=O)C1=C(c2ccc(OC)c(OC)c2)C[C@@H]2CC[C@H]1N2C(=O)NCCCOC(C)C | -13 | 4 | 0 | -3 | 2
COc1ccc(-n2c(O)c(C(C)=NCCc3c[nH]c4ccccc34)c(=O)[nH]c2=O)cc1 | -4 | 14 | 0 | -3 | 1
COc1ccc(CN2Cc3cnnn3-c3ccccc3C2C#N)cc1 (stereo not given) | 58* | 32* | 0 | 21 | 21 | U2OS cAMP counter=5;MC4R antag conf=27;ABHD5 PLIN5 conf=91*;HNF4 split-luc=89*
CCOC(=O)c1c(-n2c(C)cc(C=C3C(=O)NC(=O)NC3=O)c2C)sc2c1CCCC2 | -17 | 30* | 1 | -4 | 12 | U2OS cAMP counter=2;MC4R antag conf=-10
CN1[C@@H]2CC[C@H]1CC(OC1c3ccccc3CCc3ccccc31)C2 (stereo not given in full) | 32* | 4 | 0 | 27 | 26 | ABHD5 PLIN5 conf=77*;HNF4 split-luc=35*
O=c1[nH]c(O)c(Cc2ccc3c(c2)OCO3)c(=O)[nH]1 | -1 | 5 | 0 | -2 | -2
CSc1nc(N)c(N=Nc2ccc([As](=O)(O)O)cc2)c(=O)[nH]1 | 66* | 7 | -1 | 50 | -2 | ABHD5 PLIN5 conf=68*;HNF4 split-luc=52*
C=C1C(=O)OC2CC3(C)OC3C3OC3C3=CC(OC3=O)C12 (stereo not given) | 100* | 43* | -2 | . | . | U2OS cAMP counter=19*;MC4R antag conf=33*;ABHD5 PLIN5 conf=101*;HNF4 split-luc=111*
COc1cccc(C(=O)C2CCCN(Cc3cccc4c3OCO4)C2)c1 (stereo not given) | -1 | 29* | -2 | -28 | -3 | U2OS cAMP counter=4;MC4R antag conf=11
O=c1[nH]cnc2nc(-c3ccc(N(CCCl)CCCl)cc3)[nH]c12 | 3 | 14 | 9.8* | 12 | 3 | MC4R barr conf=13*;MOR DOR agonist=19*
CC/C(=N\Nc1ccccc1)c1c(O)n(-c2ccc(OC)cc2)c(=O)[nH]c1=O | 11 | 33* | 4 | 5 | -16 | U2OS cAMP counter=0;MC4R antag conf=-6
